Assay outcomes as filed in PubChem.
RAM inhibit: blocks the yeast RAM network; S. cerevisiae dse1pr::URA3 reporter, 5-FOA growth OD615, 2 d; analog-sensitive cbk1-as2 kinase mutant strain; inhibition, % at 50 µM; 190,000 tested, 1.8% active; AID 868;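 active = inhibition above a set limit, 3 SD over mean compound inhibition, cut at about 8.4% in these data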;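 also: inhibition rescues growth on 5-FOA so higher OD means more RAM inhibition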
WT yeast gro inh: growth inhibition of WT yeast, mitochondrial fusion screen. mitochondrial fusion phenotypic screen, WT strain. inhibition, % at 10 µM. 190,000 tested, 2.1% active. AID 1362; in the data active = inhibition above about 58%; tested in S. cerevisiae
Arbovirus anti: antivirals against arbovirus infection; AID 1251; inhibition, % at 10 µM; 200,000 tested, 0.37% active; arbovirus infection cell-based antiviral screen; in the data active = inhibition above about 30%
Hck-Nef inh: inhibitors of human Hck kinase activated by Nef | 220,000 tested, 0.68% active | inhibition, % at 20 µM | P08631 | Recombinant Hck-YEEI plus Nef, Z-Lyte FRET kinase assay;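 active = Hck-Nef kinase inhibition above about 50%, limit read from the data; inactive = inhibition below that limit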
p47phox inh: p47phox (human) inhibition; P14598; p47phox/p22phox peptide binding, fluorescence polarization, 2 h; inhibition, % at 24.7 µM; 220,000 tested, 0.53% active;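 active = inhibition above about 30%, limit read from the data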
Target sequence (P14598 whole entry, looked up): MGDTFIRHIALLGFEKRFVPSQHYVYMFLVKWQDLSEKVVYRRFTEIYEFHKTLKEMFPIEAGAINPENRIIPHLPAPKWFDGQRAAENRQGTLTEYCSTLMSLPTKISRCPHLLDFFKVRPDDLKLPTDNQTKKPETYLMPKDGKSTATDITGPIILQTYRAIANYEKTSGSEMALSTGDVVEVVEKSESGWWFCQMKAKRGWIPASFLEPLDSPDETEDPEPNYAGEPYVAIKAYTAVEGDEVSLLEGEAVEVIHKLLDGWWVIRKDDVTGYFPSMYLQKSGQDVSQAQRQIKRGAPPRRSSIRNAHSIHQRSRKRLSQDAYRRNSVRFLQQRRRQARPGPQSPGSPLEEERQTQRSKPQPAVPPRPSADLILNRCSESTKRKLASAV
Calb biofilm kill: mixture kills Candida albicans biofilm cells; C. albicans biofilm persisters + clotrimazole, fluorescence viability; primary screen in compound mixtures of four per well; inhibition, % at 7.6 µM; 120,000 tested, 0.02% active; AID 1242;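 active = inhibition above 30.3% in the primary screen of four-compound pools, then above 30% when the compound was retested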;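 also: compounds exposed to preformed 24 h biofilms for 48 h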
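Incubation: 24 h biofilm formation, then 48 h compound exposure, 37 °C | Material: C. albicans biofilms | Buffer or medium: RPMI/MOPS medium, pH 7.0 | Measured by: 2-h Alamar Blue fluorescence, 535/590 nm excitation/emission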
RAM 5-FOA: RAM network inhibitors in efflux-deficient yeast. 1,200 tested, under 10 active. max inhibition, %. S. cerevisiae efflux-deficient reporter strain, 5-FOA growth OD615, 2 days. shares compounds with RAM inhibit; call rule not given here
Numbers stand for hits; – = inactive; · = not tested or not shown. Sampled rows, rich in hits. Any-hit rate of the full collection: about 4.6%.

SMILES	RAM inhibit	WT yeast gro inh	Arbovirus anti	Hck-Nef inh	p47phox inh	Calb biofilm kill	RAM 5-FOA
O=C(NCc1ccccc1)/C(=C/c1ccc(OC(F)F)cc1)c1ccccc1	12.0	62.8	–	–	–	–	–
C#CCNC(=O)C1=C[C@@H](c2ccc(Br)cc2)C[C@@H](OCc2ccc(CO)cc2)O1	–	–	–	–	·	–	·
Cc1c(C(=O)N2CCc3ccccc3C2)oc2ccc(S(=O)(=O)N3CC(C)CC(C)C3)cc12 (centres undefined)	11.7	–	–	–	–	–	–
COc1cccc(C(=O)Oc2ccccc2/C=C\C(=O)c2cc3ccccc3o2)c1	16.4	–	–	–	–	–	–
COc1ccc(CNc2oc(COc3ccc(Cl)cc3)nc2C#N)cc1	13	71	–	–	–	·	–
COc1ccc(CNC(=O)C(c2ccncc2)N(C(=O)Cc2cccs2)c2ccc(C)cc2)cc1 (centres undefined)	–	–	–	–	–	·	·
CCOC(=O)c1nnsc1N	·	·	·	–	–	–	·
O=C(CSc1nc2c(cnn2-c2ccccc2)c(=O)[nH]1)N1N=C(c2cccs2)CC1c1ccc(F)cc1 (centres undefined)	12.5	–	–	–	–	–	–
CC(C)n1c(NCc2ccc(Cl)cc2)nc2ccccc21	·	·	·	–	–	–	·
Cc1ccccc1-c1nnn(CC(=O)Nc2ccc3c(c2)OCCO3)n1	11.5	–	–	–	–	–	–
O=C(O)CCCCn1c(SCc2ccccc2Cl)nc2ccsc2c1=O	16.9	–	–	–	–	–	–
C#CCOCCOCCOCCNc1nc(N2CCOCC2)nc(N2CCN(C(=O)Cn3cc(CC(C)O)nn3)CC2)n1 (centres undefined)	–	–	–	–	–	–	·
Fc1ccccc1OCCCCCCN1CCCC1	–	–	–	–	–	·	·
Cc1ccc(OCc2nc(C#N)c(NCc3ccc4c(c3)OCO4)o2)cc1	15	–	–	–	–	·	–
COc1cccc(N2CCN(C(=O)C3CCN(S(=O)(=O)c4cccs4)CC3)CC2)c1	–	–	–	–	–	–	·
CC(NC(=O)c1ccc(OC2CCN(Cc3ccccn3)CC2)cc1)c1ccccc1 (centres undefined)	–	–	–	–	–	–	·
O=C(COC(=O)c1ccccc1-c1nc2ccccc2s1)Nc1ccccc1C(F)(F)F	14.8	–	–	–	–	–	–
O=c1c2ccccc2c(C=NCCc2ccccc2)c(O)n1Cc1ccccc1	12.7	–	–	–	–	·	–
O=S(=O)(c1ccccc1F)N(Cc1ccco1)Cc1nnc(-c2ccccc2Br)o1	17	–	–	–	–	·	–
C/C=C/c1c(F)c(F)c(Oc2ccc(C(=O)O)cc2)c(F)c1F	–	–	–	–	–	·	·
CCOc1cc(CNc2ccc(CNc3ncn[nH]3)cc2)ccc1OCc1ccccc1	12.2	–	–	–	–	–	–
NC(=O)c1cccc(S(=O)(=O)N2CCCCC2)c1	–	–	–	–	–	·	·
CCC(Sc1nc2cc(OC)c(OC)cc2c(=O)n1CCc1ccc(S(N)(=O)=O)cc1)C(=O)NCCOC (centres undefined)	–	–	–	–	–	–	·
Cc1cccc(NCC(=O)N/N=C\c2cccc(Oc3ccccc3)c2)c1	–	–	–	–	–	–	·
COc1cc(-c2nc(-c3cccc(C(F)(F)F)c3)no2)cc(OC)c1OC	12	–	–	–	–	·	–
SMILES	RAM inhibit	WT yeast gro inh	Arbovirus anti	Hck-Nef inh	p47phox inh	Calb biofilm kill	RAM 5-FOA
O=C1NC(=O)C(=C2CCCCCC2)S1	–	–	–	–	–	–	·
CCOC(=O)CSc1nc(-c2ccccc2)nc2ccc(F)cc12	13	–	–	–	–	·	–
COc1ccc(C2c3ccc(O)cc3Oc3ncn(Cc4ccco4)c(=N)c32)cc1 (centres undefined)	·	·	·	–	–	–	·
COc1ccc(C(F)(F)F)cc1N/C=C/c1nnnn1-c1ccc2ccccc2c1	·	·	·	–	–	–	·
N=C(N)n1c(N)nc2ccccc2c1=O	·	·	·	–	–	–	·
CCOc1ccc(NC(N)=O)cc1OCC	–	–	–	–	–	·	·
O=[N+]([O-])c1cccc(Cl)c1NCCNS(=O)(=O)c1ccccc1	–	–	–	–	–	·	·
CCc1cc(C(=O)O)c(NC(=O)/C=C/c2ccc(OC)cc2)s1	·	·	·	–	–	–	·
COc1ccc(/C=C2\SC(=S)N(CC(=O)OCC(=O)Nc3ccc([N+](=O)[O-])cc3OC)C2=O)cc1	17.6	–	–	–	–	–	–
Cc1ccc(Cl)cc1N(CC(=O)NCc1ccc2c(c1)OCO2)S(C)(=O)=O	–	–	–	–	–	–	·
CCN(CC)c1nc(SCCOC(=O)Nc2ccccc2)nc(N(CC)CC)n1	18.0	–	–	–	–	–	–
CCCCc1ccc(NC(=S)Nc2ccc(Cl)c(S(=O)(=O)N(C)C)c2)cc1	16	77	–	–	–	–	–
Cc1cc(C)c(OCCNC(=O)c2ccccc2Sc2ccccc2C#N)c(C)c1	19.7	–	–	–	–	–	–
CN(CCOC(=O)/C=C/c1ccccc1)C(C)(C)C	–	–	–	–	–	–	·
CC(C)OC(=O)/C(=C/c1ccc2c(c1)c1ccccc1n2C)NC(=O)c1ccccc1	–	–	–	–	–	–	·
Cn1nc(C(=O)NNc2c(F)c(F)cc(F)c2F)c2ccccc2c1=O	–	–	–	–	–	–	·
CC(=O)Nc1ccc(S(=O)(=O)Nc2nc3ccccc3nc2Nc2ccc3ccccc3c2)cc1	15.9	–	–	–	–	–	–
Cc1cccc(Nc2nnc(SCC3CCCCO3)s2)c1 (centres undefined)	14.5	–	–	–	–	–	–
COc1ccc(N2CCN(c3oc(COc4ccc(Cl)cc4)nc3C#N)CC2)cc1	13	–	–	–	–	·	–
COc1ccc(NC(=S)NCc2ccc3c(c2)OCO3)cc1	–	–	–	–	–	–	·
CCn1c2ccccc2c2cc(NC(=O)c3cc(OC)c(OC)c(OC)c3)ccc21	11.7	–	–	–	–	·	–
COC(=O)C1=C(N)N(c2ccccc2F)C2=C(C(=O)CC(C)(C)C2)C1c1ccc(OC)c(OC)c1 (centres undefined)	–	–	–	–	–	–	·
Cc1nc(-c2ccccc2)sc1C(=O)/C=C/c1ccc(Cl)cc1	–	–	–	–	–	·	·
COC(=O)C1=C(C)C(c2ccc(OC)cc2OC)NC(=O)N1 (centres undefined)	–	–	–	–	–	·	·
CSC1=NC(C(Cl)(Cl)Cl)N=C(c2ccccc2)N1 (centres undefined)	–	–	–	–	–	–	·
Cc1cc(=O)[nH]c(N/N=C/c2ccc(OC(=O)c3ccco3)cc2)n1	–	–	–	–	–	–	·
O=C(COC(=O)Cc1ccc(Cl)cc1)Nc1ccc(OC(F)F)cc1	–	–	–	–	–	–	·
